Laboratory results as given in ChEMBL document CHEMBL2062386, “Discovery of LFF571: an investigational agent for Clostridium difficile infection” (J Med Chem, 2012).
pKd: −log10 of the molar value. Values after ≈ are worked out from the molar mass of the structure shown. Active and inactive are the calls of the source. The calls are words filed in the database; no cut-off is given here.

Key:
[1] = Antibacterial activity against Clostridium difficile ATCC 43255 by broth microdilution method; format: functional; details: Clostridioides difficile
How it was run: (§1)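 Broth microdilution MICs were run per CLSI M07-A8 (2009). The strain panel included C. difficile ATCC 43255, E. faecalis ATCC 29212 and S. pyogenes ATCC BAA-595.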

[2] = system: Enterococcus faecalis; assay: Antibacterial activity against Enterococcus faecalis ATCC 29212 by broth microdilution method; format: functional; how it was run: as §1
[3] = Binding affinity to Escherichia coli GDPNP-labelled EF-Tu by surface plasmon resonance analysis
[4] = system: Staphylococcus aureus; assay: Antibacterial activity against Staphylococcus aureus A4.018 by broth microdilution method; format: functional
[5] = system: Escherichia coli; assay: Inhibition of protein synthesis in Escherichia coli S30 extract at 2 uM after 75 mins by luciferase based luminescence assay relative to GE2270A; format: functional
[6] = system: Staphylococcus aureus; assay: Antibacterial activity against Staphylococcus aureus ATCC 49951 infected in CD1 mouse assessed as mouse survival up to 5 days; format: functional; details: ATCC 49951, 120 h
How it was run: (§2)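 Female CD1 mice (21–25 g) were infected ip with 1 × 10^8 CFU/mouse, 10–100× the minimal lethal dose. E. faecalis NB04025 was given in 50% rat fecal extract and S. aureus ATCC 49951 in 0.9% NaCl. Compound was given by iv tail-vein bolus at 1 and 5 h post-inoculation, at several dose levels (6 mice/group). ED50 with 95% CI was derived by probit analysis of day-5 survival.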

[7] = system: Streptococcus pyogenes; assay: Antibacterial activity against Streptococcus pyogenes ATCC BAA-595 by broth microdilution method; format: functional; how it was run: as §1
[8] = system: Enterococcus faecium; assay: Antibacterial activity against Enterococcus faecium 7130724 by broth microdilution method; format: functional
[9] = system: Enterococcus faecalis; assay: Antibacterial activity against Enterococcus faecalis NB04025 infected in CD1 mouse assessed as mouse survival up to 5 days; format: functional; details: NB04025, 120 h; how it was run: as §2
[10] = system: Clostridium difficile ATCC 43255; assay: Antibacterial activity against Clostridium difficile ATCC 43255 infected in golden syrian hamster assessed as decrease in toxin level in cecum after 21 days by ELISA; format: functional; details: Caecum
How it was run: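 In the clindamycin-pretreated, C. difficile-infected hamster model, oral compound was given once daily on days 1–5. Surviving animals were euthanized at study end (day 21). Cecal homogenates were assayed for C. difficile toxins A and B by Tox A/B II ELISA per kit directions.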

[11] = Antibacterial activity against Clostridium difficile ATCC 43255 infected in golden syrian hamster assessed as survival rate at 20 mg/kg, po qd administered days 1 to 5 measured on days 6 to 21; format: functional; details: Clostridioides difficile
How it was run: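 Golden Syrian hamsters got clindamycin 10 mg/kg sc on day −1. On day 0 they were gavaged with ~7.5 × 10^6 CFU C. difficile ATCC 43255 (0.75 mL). From 24 h post-infection they were dosed orally once daily for up to 5 days (8/dose), in a NaOH/PEG-400/2.5% Cremophor EL solution diluted in pH 7.4 PBS. Vehicle controls were included, and animals were observed twice daily through day 21.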

Compound	MIC [1] [µg/mL]	MIC [2] [µg/mL]	pKd [3]	MIC [4] [µg/mL]	inhibition at 2 µM [5] [%]	ED50 [6] [mg/kg]	MIC [7] [µg/mL]	MIC [8] [µg/mL]	ED50 [9] [mg/kg]	Activity [10]	survival at 20 mg/kg [11] [%]
CNC(=O)C[C@@H]1NC(=O)c2csc(n2)-c2ccc(-c3nc(N(CCCCCC(=O)O)C(=O)O[C@H]4CC[C@H](C(=O)O)CC4)cs3)nc2-c2csc(n2)-c2csc(n2)[C@H]([C@@H](O)c2ccccc2)NC(=O)CNC(=O)c2nc(sc2COC)[C@H](C(C)C)NC(=O)c2nc1sc2C	0.06 (≈ 0.0435 µM)	< 0.06	8.22	0.125 (≈ 0.0905 µM)	67	9.6	1 (≈ 0.724 µM)	< 0.06	0.8		
CNC(=O)C[C@@H]1NC(=O)c2csc(n2)-c2ccc(-c3nc(N(CCCC(=O)O)C(=O)O[C@H]4CC[C@H](C(=O)O)CC4)cs3)nc2-c2csc(n2)-c2csc(n2)[C@H]([C@@H](O)c2ccccc2)NC(=O)CNC(=O)c2nc(sc2COC)[C@H](C(C)C)NC(=O)c2nc1sc2C	0.06 (≈ 0.0444 µM)	< 0.06		0.25 (≈ 0.185 µM)	67	2.6	1 (≈ 0.739 µM)	0.06 (≈ 0.0444 µM)	2.2		
CNC(=O)C[C@@H]1NC(=O)c2csc(n2)-c2ccc(-c3nc(N(CCCCC(=O)O)C(=O)OCc4ccc(C(=O)O)cn4)cs3)nc2-c2csc(n2)-c2csc(n2)[C@H]([C@@H](O)c2ccccc2)NC(=O)CNC(=O)c2nc(sc2COC)[C@H](C(C)C)NC(=O)c2nc1sc2C	0.125 (≈ 0.0909 µM)	1 (≈ 0.727 µM)		2 (≈ 1.45 µM)	67		4 (≈ 2.91 µM)	1 (≈ 0.727 µM)			
CNC(=O)C[C@@H]1NC(=O)c2csc(n2)-c2ccc(-c3nc(N(CC(CC(=O)O)OC)C(=O)O[C@H]4CC[C@H](C(=O)O)CC4)cs3)nc2-c2csc(n2)-c2csc(n2)[C@H]([C@@H](O)c2ccccc2)NC(=O)CNC(=O)c2nc(sc2COC)[C@H](C(C)C)NC(=O)c2nc1sc2C (stereo partly specified)	0.06 (≈ 0.0434 µM)	1 (≈ 0.723 µM)		1 (≈ 0.723 µM)	67		4 (≈ 2.89 µM)	1 (≈ 0.723 µM)			
CN[C@H](CC(C)C)C(=O)N[C@H]1C(=O)N[C@@H](CC(N)=O)C(=O)N[C@H]2C(=O)N[C@H]3C(=O)N[C@H](C(=O)N[C@H](C(=O)O)c4cc(O)cc(O)c4-c4cc3ccc4O)[C@H](O)c3ccc(c(Cl)c3)Oc3cc2cc(c3O[C@@H]2O[C@H](CO)[C@@H](O)[C@H](O)[C@H]2O[C@H]2C[C@](C)(N)[C@H](O)[C@H](C)O2)Oc2ccc(cc2Cl)[C@H]1O [VANCOMYCIN]										Active	25
CNC(=O)C[C@@H]1NC(=O)c2csc(n2)-c2ccc(-c3nc(N(CCCCC(=O)O)C(=O)C[C@H]4CC[C@H](C(=O)O)CC4)cs3)nc2-c2csc(n2)-c2csc(n2)[C@H]([C@@H](O)c2ccccc2)NC(=O)CNC(=O)c2nc(sc2COC)[C@H](C(C)C)NC(=O)c2nc1sc2C	0.25 (≈ 0.183 µM)	8 (≈ 5.86 µM)		4 (≈ 2.93 µM)	30		32 (≈ 23.4 µM)	> 32			
CNC(=O)C[C@@H]1NC(=O)c2csc(n2)-c2ccc(-c3nc(N(CCCCC(=O)O)C(=O)O[C@@H]4CC[C@@H](C(=O)O)C[C@H]4CCCCC(=O)O)cs3)nc2-c2csc(n2)-c2csc(n2)[C@H]([C@@H](O)c2ccccc2)NC(=O)CNC(=O)c2nc(sc2COC)[C@H](C(C)C)NC(=O)c2nc1sc2C	0.25 (≈ 0.17 µM)	4 (≈ 2.73 µM)		8 (≈ 5.45 µM)	50		4 (≈ 2.73 µM)	4 (≈ 2.73 µM)			
CNC(=O)C[C@@H]1NC(=O)c2csc(n2)-c2ccc(-c3nc(N(CCCCCCC(=O)O)C(=O)O[C@H]4CC[C@H](C(=O)O)CC4)cs3)nc2-c2csc(n2)-c2csc(n2)[C@H]([C@@H](O)c2ccccc2)NC(=O)CNC(=O)c2nc(sc2COC)[C@H](C(C)C)NC(=O)c2nc1sc2C	0.06 (≈ 0.043 µM)	< 0.06		0.25 (≈ 0.179 µM)	67	6.6	2 (≈ 1.43 µM)	0.125 (≈ 0.0896 µM)	1		
CNC(=O)C[C@@H]1NC(=O)c2csc(n2)-c2ccc(-c3nc(N(CCCC(=O)O)C(=O)CCCCC(=O)O)cs3)nc2-c2csc(n2)-c2csc(n2)[C@H]([C@@H](O)c2ccccc2)NC(=O)CNC(=O)c2nc(sc2COC)[C@H](C(C)C)NC(=O)c2nc1sc2C	2 (≈ 1.53 µM)	32 (≈ 24.4 µM)		16 (≈ 12.2 µM)	30		> 32	32 (≈ 24.4 µM)			
CNC(=O)C[C@@H]1NC(=O)c2csc(n2)-c2ccc(-c3nc(N(CCCCC(=O)O)C(=O)NCCCC(=O)O)cs3)nc2-c2csc(n2)-c2csc(n2)[C@H]([C@@H](O)c2ccccc2)NC(=O)CNC(=O)c2nc(sc2COC)[C@H](C(C)C)NC(=O)c2nc1sc2C	4 (≈ 3.02 µM)	> 32		32 (≈ 24.1 µM)	30		> 32	> 32			
CNC(=O)C[C@@H]1NC(=O)c2csc(n2)-c2ccc(-c3nc(N(CCCC(=O)O)C(=O)c4ccc(C(=O)O)cn4)cs3)nc2-c2csc(n2)-c2csc(n2)[C@H]([C@@H](O)c2ccccc2)NC(=O)CNC(=O)c2nc(sc2COC)[C@H](C(C)C)NC(=O)c2nc1sc2C	4 (≈ 3 µM)	16 (≈ 12 µM)		32 (≈ 24 µM)	30		> 32	32 (≈ 24 µM)			
CNC(=O)C[C@@H]1NC(=O)c2csc(n2)-c2ccc(-c3nc(N(CCCCC(=O)O)C(=O)OC4CC(C(=O)O)C4)cs3)nc2-c2csc(n2)-c2csc(n2)[C@H]([C@@H](O)c2ccccc2)NC(=O)CNC(=O)c2nc(sc2COC)[C@H](C(C)C)NC(=O)c2nc1sc2C (stereo partly specified)	0.03 (≈ 0.0224 µM)	0.25 (≈ 0.187 µM)		0.5 (≈ 0.374 µM)	67		2 (≈ 1.49 µM)	0.25 (≈ 0.187 µM)			
CNC(=O)C[C@@H]1NC(=O)c2csc(n2)-c2ccc(-c3nc(N(CCCCC(=O)O)C(=O)N[C@H]4CC[C@H](C(=O)O)CC4)cs3)nc2-c2csc(n2)-c2csc(n2)[C@H]([C@@H](O)c2ccccc2)NC(=O)CNC(=O)c2nc(sc2COC)[C@H](C(C)C)NC(=O)c2nc1sc2C	1 (≈ 0.732 µM)	16 (≈ 11.7 µM)		16 (≈ 11.7 µM)	30		32 (≈ 23.4 µM)	> 32			
